In ChEMBL document CHEMBL1146088 (J Med Chem, 2006):

How the values were obtained:
RBL-2H3 = test: Inhibition of AEA uptake in RBL2H3 cells; format: functional, cell-based, Rattus norvegicus, Wistar
Procedure, shortened: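 RBL-2H3 cells incubated 5 min at 37 °C with [14C]AEA (2.4 µM, 10 000 cpm), with or without varying inhibitor concentrations. Medium extracted with CHCl3/CH3OH 2:1. Residual [14C]AEA in the lyophilized organic phase was measured by scintillation counting as an index of uptake.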

[1] = molecular target: T1, Transient receptor potential cation channel subfamily V member 1 (Homo sapiens, UniProt Q8NER1); test: Agonist activity on human recombinant TRPV1-mediated enhancement of intracellular calcium concentration in HEK293 cells; format: functional, cell-based
Procedure, shortened: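 HEK-293 cells stably overexpressing human TRPV1, plated on poly-L-lysine the day before. Loaded 2 h at 25 °C with 4 µM Fluo-3 methyl ester (0.04% Pluronic), washed, trypsinized and resuspended in Tyrode pH 7.4. Stirred-cuvette fluorescence (ex 488/em 540 nm) at 25 °C, read before and after compound at various concentrations. EC50 is the concentration giving half-maximal stimulation.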

Rattus norvegicus = species on record: Rattus norvegicus; test: Metabolic stability in rat brain membrane assessed by inhibition of AEA hydrolysis; format: ADME
Procedure, shortened: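 Mixture extracted with 2 volumes CHCl3/CH3OH 2:1. [14C]ethanolamine in the aqueous phase counted by scintillation. Value is the concentration giving 50% inhibition of hydrolysis.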

Cannabinoid receptor 1 = Cannabinoid receptor 1 (Homo sapiens, UniProt P21554); test: Binding affinity to human recombinant CB1 receptor expressed in COS cells; format: cell-based
Cannabinoid receptor 2 = Cannabinoid receptor 2 (Homo sapiens, UniProt P34972); test: Binding affinity to human recombinant CB2 receptor expressed in COS cells; format: cell-based
[2] = molecular target: T1, Transient receptor potential cation channel subfamily V member 1; test: Maximal agonist activity on human recombinant TRPV1-mediated enhancement of intracellular calcium concentration in HEK293 cells at 10 uM; format: functional, cell-based
Procedure, shortened: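 Fluo-3-loaded HEK-293 cells overexpressing human TRPV1, in Tyrode pH 7.4 at 25 °C, fluorescence ex 488/em 540 nm. Compound at 10 µM. Peak rise in intracellular Ca2+ expressed as percent of the response to ionomycin (4 µM).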

[3] = Rattus norvegicus, Wistar, RBL-2H3, read-out: IC50
[4] = Rattus norvegicus, Brain, read-out: IC50

Chain of Cannabinoid receptor 1 (P21554 whole entry): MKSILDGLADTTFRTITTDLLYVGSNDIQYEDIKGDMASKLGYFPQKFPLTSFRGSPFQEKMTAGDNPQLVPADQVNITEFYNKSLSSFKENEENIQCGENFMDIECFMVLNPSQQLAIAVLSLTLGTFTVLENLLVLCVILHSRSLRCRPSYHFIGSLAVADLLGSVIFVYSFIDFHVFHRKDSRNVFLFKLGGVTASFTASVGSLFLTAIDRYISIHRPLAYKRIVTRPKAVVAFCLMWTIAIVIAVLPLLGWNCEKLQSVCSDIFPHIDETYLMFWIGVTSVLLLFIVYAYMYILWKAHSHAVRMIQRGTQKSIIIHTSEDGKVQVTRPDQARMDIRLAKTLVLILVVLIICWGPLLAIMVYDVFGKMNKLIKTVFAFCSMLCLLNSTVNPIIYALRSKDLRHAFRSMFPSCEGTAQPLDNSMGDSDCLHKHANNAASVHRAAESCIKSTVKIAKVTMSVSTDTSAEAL
Chain of Cannabinoid receptor 2 (P34972 whole entry): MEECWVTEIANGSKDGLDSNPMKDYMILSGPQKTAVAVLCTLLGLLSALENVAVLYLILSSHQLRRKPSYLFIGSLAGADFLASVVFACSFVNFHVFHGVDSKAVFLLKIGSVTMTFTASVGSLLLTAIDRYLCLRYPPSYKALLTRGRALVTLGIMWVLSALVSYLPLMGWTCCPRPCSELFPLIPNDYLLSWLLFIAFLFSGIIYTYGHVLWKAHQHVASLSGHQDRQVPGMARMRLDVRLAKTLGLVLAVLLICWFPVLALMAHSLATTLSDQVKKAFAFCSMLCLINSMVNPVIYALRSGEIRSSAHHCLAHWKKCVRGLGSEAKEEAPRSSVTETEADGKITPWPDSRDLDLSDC
T1 sequence (Q8NER1 whole entry): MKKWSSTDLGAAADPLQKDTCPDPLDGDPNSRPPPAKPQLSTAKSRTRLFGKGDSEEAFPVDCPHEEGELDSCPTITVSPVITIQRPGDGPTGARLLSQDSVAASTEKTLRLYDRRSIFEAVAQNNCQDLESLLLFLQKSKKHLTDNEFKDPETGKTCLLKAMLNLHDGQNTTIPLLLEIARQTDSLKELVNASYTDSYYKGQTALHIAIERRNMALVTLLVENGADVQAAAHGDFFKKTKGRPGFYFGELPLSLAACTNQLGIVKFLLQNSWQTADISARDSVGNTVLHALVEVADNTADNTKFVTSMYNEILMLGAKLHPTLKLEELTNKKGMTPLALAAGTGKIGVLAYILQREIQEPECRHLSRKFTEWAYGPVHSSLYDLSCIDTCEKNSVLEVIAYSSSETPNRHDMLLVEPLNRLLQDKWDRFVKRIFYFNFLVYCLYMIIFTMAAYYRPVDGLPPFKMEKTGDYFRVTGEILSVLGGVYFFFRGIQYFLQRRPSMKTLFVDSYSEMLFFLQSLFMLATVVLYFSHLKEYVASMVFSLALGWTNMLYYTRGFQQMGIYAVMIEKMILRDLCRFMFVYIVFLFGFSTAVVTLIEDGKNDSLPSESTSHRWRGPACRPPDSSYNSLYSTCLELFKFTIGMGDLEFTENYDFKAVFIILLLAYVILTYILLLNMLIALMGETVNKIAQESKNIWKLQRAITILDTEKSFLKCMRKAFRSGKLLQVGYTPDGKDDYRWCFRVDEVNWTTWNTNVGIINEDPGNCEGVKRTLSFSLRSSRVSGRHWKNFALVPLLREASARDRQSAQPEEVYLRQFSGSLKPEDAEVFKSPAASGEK

| Compound | IC50 (RBL-2H3; rbl-2h3) | EC50 ([1]; hek293) | IC50 (Rattus norvegicus) | Ki (Cannabinoid receptor 1; cos) | Ki (Cannabinoid receptor 2; cos) | Emax [2] [%] | IC50 (RBL-2H3; [3]) [µM] | IC50 (Rattus norvegicus; [4]) [µM] | Ki (Cannabinoid receptor 1; read-out: Ki) [µM] | Ki (Cannabinoid receptor 2; read-out: Ki) [µM] | EC50 ([1]; read-out: EC50) [µM] |
| --- | --- | --- | --- | --- | --- | --- | --- | --- | --- | --- | --- |
| CCCCCCCCCCCCCCCC(=O)NCCO [PALMIDROL] | Not Active | Not Active | Not Active | Not Active | Not Active |  |  |  |  |  |  |
| CCCCCCCCCCCCCCCC(=O)NOCCO |  |  |  |  |  | 11.2 | > 25 | > 50 | > 10 | > 10 |  |
| CCCCCCCCCCCCCCCC(=O)N(O)CCO |  |  |  |  |  | 37 | > 25 | > 50 | > 10 | > 10 | 0.6 |
| CCCCCCCC/C=C\CCCCCCCC(=O)NCCO [OLEOYLETHANOLAMIDE] |  |  |  |  |  | 50.1 | 20 | 23 | 1.1 | > 10 | 0.89 |
| CCCCC/C=C\C/C=C\C/C=C\C/C=C\CCCC(=O)ONCCO |  |  |  |  |  | 28 | > 25 | > 50 | 3.5 | 2.4 |  |
| CCCCC/C=C\C/C=C\C/C=C\C/C=C\CCCC(=O)NCCO [ANANDAMIDE] |  |  |  |  |  | 54.7 | 14.5 | 19 |  |  | 0.49 |
| CCCCCCCC/C=C\CCCCCCCC(=O)ONCCO |  |  |  |  |  | 14.3 | > 25 | > 50 | > 10 | 8.6 |  |
| CCCCCCCC/C=C\CCCCCCCC(=O)NOCCO |  |  |  |  |  | 50 | 22.5 | > 50 | > 10 | 3.8 | 0.32 |
| CCCCCCCCCCCCCCCC(=O)ONCCO |  |  |  |  |  | 1.8 | > 25 | > 50 | > 10 | > 10 |  |
| CCCCC/C=C\C/C=C\C/C=C\C/C=C\CCCC(=O)NOCCO |  |  |  |  |  | 58.5 | > 25 | 25 | 0.47 | 0.081 | 0.25 |
| CCCCC/C=C\C/C=C\C/C=C\C/C=C\CCCC(=O)N(O)CCO |  |  |  |  |  | 55.3 | > 25 | > 50 | 3.9 | 1.9 | 0.26 |
| CCCCCCCC/C=C\CCCCCCCC(=O)N(O)CCO |  |  |  |  |  | 53.5 | 20 | > 50 | > 10 | 5.4 | 0.4 |
